pIC50: −log10 of the molar value. Where only a bound is given, the exact number is not on record here.

Experiment [1] deals with LNCaP. The experiment can be described thus: Antiproliferative activity against human LNCAP cells assessed as reduction in cell viability after 96 hrs by MTT assay. In kind it is functional, cell-based. In a few lines:
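LNCaP cells in RPMI-1640 with 10% FCS, penicillin/streptomycin, 37°C, 5% CO2; seeded 4000 cells/well, adhered overnight. Medium replaced with fresh medium carrying nine half-log concentrations up to 100 μM (DMSO 1:100) or DMSO control, triplicate, 96 h. MTT, formazan dissolved in acidified isopropanol, A540; viability vs DMSO; absolute IC50 by non-linear regression, mean of three independent experiments.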

In the next experiment the test system is VCaP. The experiment can be described thus: Antiproliferative activity against human VCaP cells assessed as reduction in cell viability after 96 hrs by MTS assay. In kind it is functional, cell-based. The method in brief:
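VCaP cells in DMEM with 10% FCS, exposed for 96 h in triplicate to nine concentrations from 0.1 to 100 μM or DMSO. Because adherence is poor, only half the medium was exchanged for medium carrying compound at a 1:50 dilution. Viability by MTS, absorbance at 490 nm after 1 and 2 h, normalised to DMSO; IC50 from triplicate means.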
Background: Tetrazolium dyes change colour on reduction, which living cells bring about.

The subject of a further experiment is PC-3. The experiment can be described thus: Antiproliferative activity against human PC3 cells assessed as reduction in cell viability after 96 hrs by MTT assay. The conditions noted are these: PC-3, 96 h. Type of experiment: functional, cell-based. In a few lines:
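PC3 cells grown in DMEM with 10% FCS, seeded at 4000 cells/well, adhered overnight, then medium replaced with medium containing nine concentrations from 0.1 to 100 μM (1:100 dilution of DMSO stocks) or DMSO control, in triplicate, for 96 h. MTT read-out: formazan dissolved in acidified isopropanol, absorbance at 540 nm; viability normalised to DMSO; IC50 from triplicate means.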

The target in experiment [2] is T1, Androgen receptor (Homo sapiens) (UniProt P10275).
T1 sequence (whole entry): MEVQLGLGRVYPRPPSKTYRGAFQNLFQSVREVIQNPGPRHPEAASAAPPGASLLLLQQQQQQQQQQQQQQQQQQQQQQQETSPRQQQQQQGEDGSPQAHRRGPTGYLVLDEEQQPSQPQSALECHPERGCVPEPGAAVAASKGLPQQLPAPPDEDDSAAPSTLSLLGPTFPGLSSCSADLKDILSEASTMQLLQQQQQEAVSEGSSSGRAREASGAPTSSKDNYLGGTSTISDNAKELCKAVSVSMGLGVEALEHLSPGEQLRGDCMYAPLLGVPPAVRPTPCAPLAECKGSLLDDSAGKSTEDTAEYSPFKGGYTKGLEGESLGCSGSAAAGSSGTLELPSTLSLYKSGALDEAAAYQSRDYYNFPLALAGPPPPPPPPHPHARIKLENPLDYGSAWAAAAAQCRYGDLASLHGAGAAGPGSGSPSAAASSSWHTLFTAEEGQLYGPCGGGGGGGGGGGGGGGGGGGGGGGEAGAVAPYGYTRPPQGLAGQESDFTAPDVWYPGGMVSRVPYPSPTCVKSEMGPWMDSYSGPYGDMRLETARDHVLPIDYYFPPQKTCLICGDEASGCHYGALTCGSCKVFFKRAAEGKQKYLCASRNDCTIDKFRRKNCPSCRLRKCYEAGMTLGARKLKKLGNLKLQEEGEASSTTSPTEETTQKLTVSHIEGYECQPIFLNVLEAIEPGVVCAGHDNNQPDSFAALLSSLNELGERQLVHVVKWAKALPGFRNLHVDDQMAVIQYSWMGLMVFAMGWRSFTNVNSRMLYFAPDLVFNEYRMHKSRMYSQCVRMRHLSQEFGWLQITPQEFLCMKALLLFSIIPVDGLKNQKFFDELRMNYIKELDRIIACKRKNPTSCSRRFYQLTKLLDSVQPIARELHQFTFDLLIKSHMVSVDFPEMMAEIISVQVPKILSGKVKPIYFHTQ
As to the kind of experiment: Antagonist activity at androgen receptor in human LNCAP cells assessed as reduction in PSA expression after 24 hrs by qPCR analysis. Type of experiment: cell-based. In a few lines:
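LNCaP cells seeded in 6-well plates in RPMI and allowed 24 h to adhere, then exposed to 5, 10, 50 and 100 μM for 24 h; untreated and DMSO (1:100) wells as negative controls. RNA extracted with TRI-reagent, reverse-transcribed, qPCR run in triplicate for PSA with AR, GAPDH, RPL19 and β-actin as housekeeping genes; relative expression by ΔΔCT.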
A general note: Real-time PCR tracks product formation cycle by cycle.

The test system of experiment [3] is LNCaP. The experiment can be described thus: Potency index, ratio of IC50 for bicalutamide to IC50 for test compound for antiproliferative activity against human LNCAP cells incubated for 96 hrs by MTT assay. In kind it is functional.
The test system of experiment [4] is LNCaP. The experiment can be described thus: Potency index, ratio of IC50 for enzalutamide to IC50 for test compound for antiproliferative activity against human LNCAP cells incubated for 96 hrs by MTT assay. In kind it is functional.

As to `CC(CSc1cc(C(F)(F)F)cc(C(F)(F)F)c1)C(=O)Nc1ccc([N+](=O)[O-])cc1C(F)(F)F` (racemic), in the experiment on LNCaP [1], the pIC50 (as a rule, the IC50 on a negative log10 scale, so that one unit is a factor of ten) is 4.36.

On to `CC(CSc1ccc(C(F)(F)F)cc1)C(=O)Nc1ccc([N+](=O)[O-])c(C(F)(F)F)c1` (racemic), for which, in the experiment with LNCaP [1], the negative logarithm of the IC50 (pIC50) was 5.36. Turning to `CC(CS(=O)(=O)c1cc(C(F)(F)F)cc(C(F)(F)F)c1)C(=O)Nc1ccc(C#N)cc1C(F)(F)F` (racemic), the pIC50 with LNCaP [1] was 5.02.

Take `CC(CSc1cc(C(F)(F)F)cc(C(F)(F)F)c1)C(=O)Nc1ccc(C#N)cc1C(F)(F)F` (racemic): the pIC50 with LNCaP [1] is 5.34. Still for that read-out and setting: for `CC(CSc1ccc(C(F)(F)F)cc1)C(=O)Nc1ccc([N+](=O)[O-])cc1C(F)(F)F` (racemic) the value was 4.26; for `CC(CS(=O)(=O)c1ccc(C(F)(F)F)cc1)C(=O)Nc1ccc([N+](=O)[O-])c(C(F)(F)F)c1` (racemic), 5.48; for `CC(CSc1cccc(OC(F)(F)F)c1)C(=O)Nc1ccc(C#N)c(C(F)(F)F)c1` (racemic), 3.94.

For the molecule `CC(CS(=O)(=O)c1ccc(F)cc1)C(=O)Nc1ccc([N+](=O)[O-])c(C(F)(F)F)c1` (racemic), the pIC50 in the experiment with VCaP is 5.09; with LNCaP [1] it was 5.57; with PC-3, 3.95. Moreover, the inhibition result in experiment [2] was “Dose-dependent effect”. `CC(CS(=O)(=O)c1cc(C(F)(F)F)cc(C(F)(F)F)c1)C(=O)Nc1ccc([N+](=O)[O-])cc1C(F)(F)F` (racemic): the pIC50 with LNCaP [1] is 5.51.

Consider `CC(CSc1cc(C(F)(F)F)cc(C(F)(F)F)c1)(Sc1cc(C(F)(F)F)cc(C(F)(F)F)c1)C(=O)Nc1ccc([N+](=O)[O-])cc1C(F)(F)F` (racemic), for which the results for the pIC50 in the experiment on VCaP, in the experiment with LNCaP [1] and in the experiment with PC-3 were 6.74, 6.37 and 6.04, respectively. In addition, the “Ratio IC50” value is recorded as more than 40 with LNCaP [3] and more than 3 in the experiment with LNCaP [4]. In experiment [2], the inhibition entry was “Dose-dependent effect”. For `CC(CS(=O)(=O)c1ccc(F)cc1)C(=O)Nc1ccc([N+](=O)[O-])cc1C(F)(F)F` (racemic), in the experiment with LNCaP [1], the pIC50 is 5.39. On the same count and under the same terms, for `CC(CS(=O)(=O)c1ccc(C(F)(F)F)cc1)C(=O)Nc1ccc(C#N)c(C(F)(F)F)c1` (racemic) the value was 4.24. For the molecule `CC(CSc1ccc(C(F)(F)F)cc1)(Sc1ccc(C(F)(F)F)cc1)C(=O)Nc1ccc(C#N)c(C(F)(F)F)c1` (racemic), the values for the pIC50 in the experiment on VCaP, in the experiment on LNCaP [1] and in the experiment with PC-3 were 6.89, 5.77 and 5.26, respectively. Also, the inhibition result in experiment [2] was “Dose-dependent effect”. For `CC(CSc1ccc(F)cc1)C(=O)Nc1ccc(C#N)c(C(F)(F)F)c1` (racemic), the negative logarithm of the IC50 (pIC50) in the experiment with LNCaP [1] was 5.06. Same read-out and setting: for `CC(CS(=O)(=O)c1ccc(F)cc1)C(=O)Nc1ccc(C#N)c(C(F)(F)F)c1` (racemic) the value was 3.94; for `CC(CS(=O)(=O)c1cc(C(F)(F)F)cc(C(F)(F)F)c1)C(=O)Nc1ccc(C#N)c(C(F)(F)F)c1` (racemic), 5.21; for `CC(CS(=O)(=O)c1ccc(C(F)(F)F)cc1)C(=O)Nc1ccc([N+](=O)[O-])cc1C(F)(F)F` (racemic), 4.58. In the case of `CC(CSc1ccc(F)cc1)C(=O)Nc1ccc([N+](=O)[O-])c(C(F)(F)F)c1` (racemic), the pIC50 in the experiment on LNCaP [1] is 4.57. The same measure, in the same setting: for `CC(CS(=O)(=O)c1cccc(OC(F)(F)F)c1)C(=O)Nc1ccc(C#N)c(C(F)(F)F)c1` (racemic) the value was 4.88; for `CC(CS(=O)(=O)c1cc(C(F)(F)F)cc(C(F)(F)F)c1)C(=O)Nc1ccc([N+](=O)[O-])c(C(F)(F)F)c1` (racemic), 4.91. As for `CC(CSc1ccc(F)cc1)C(=O)Nc1ccc([N+](=O)[O-])cc1C(F)(F)F` (racemic), the pIC50 with LNCaP [1] is 4.36.

On to `CC(CS(=O)(=O)c1ccc(C(F)(F)F)cc1)C(=O)Nc1ccc(C#N)cc1C(F)(F)F` (racemic), for which the pIC50 with LNCaP [1] was 4.54.

Regarding `C[C@](O)(CS(=O)(=O)c1ccc(F)cc1)C(=O)Nc1ccc(C#N)c(C(F)(F)F)c1` [(R)-BICALUTAMIDE], the pIC50 in the experiment on VCaP was 5.22; in the experiment on LNCaP [1], 4.69; in the experiment with PC-3, 4.03. On the same counts, the results for `CNC(=O)c1ccc(N2C(=S)N(c3ccc(C#N)c(C(F)(F)F)c3)C(=O)C2(C)C)cc1F` [ENZALUTAMIDE] are 5.44, 5.88 and 4.82.

For the origin of these results see ChEMBL document CHEMBL4339184, “Discovery of deshydroxy bicalutamide derivatives as androgen receptor antagonists” (Eur J Med Chem, 2019).
